From ChEMBL document CHEMBL1144020, “Development of prodrug 4-chloro-3-(5-methyl-3-{[4-(2-pyrrolidin-1-ylethoxy)phenyl]amino}-1,2,4-benzotriazin-7-yl)phenyl benzoate (TG100801): a topically administered therapeutic candidate in clinical trials for the treatment of age-related macular degeneration” (J Med Chem, 2008) come the findings set out here.

Series [1] is described as follows: Stability at 120 degC after 1 hr. Format: physicochemical. The note with it: read-out: Stability. The gist of the method: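 Prodrugs at 0.5% in 0.5% HPMC/5% dextrose, pH 6.7, in closed vials, autoclaved at 120 °C for 1 h. After cooling, percent remaining was assessed by reverse-phase HPLC with diode-array and ELSD detection.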
In series [2] the target is Vascular endothelial growth factor receptor 2 (Homo sapiens, UniProt P35968). In words: Inhibition of VEGFR2.
Series [3] has as its target Proto-oncogene tyrosine-protein kinase Src (Homo sapiens, UniProt P12931). Description: Inhibition of Src.
A short description of series [4]: Stability in Dutch-belted rabbit eye assessed as hydrolysis rate. Format: ADME, tissue-based, Oryctolagus cuniculus. The gist of the method:
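Two Dutch-Belted rabbit eyeballs were homogenized in 1× RIPA buffer. Prodrug (from 1 mg/mL DMSO stock) was added to a final 5 µg/mL and kept at 37 °C, sampled at 0, 0.25, 1, 2 and 6 h. Controls were prodrug in RIPA buffer for 120 min at 37 °C. Supernatants were analyzed by LC/MS/MS for prodrug and released parent phenol.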

Sequence of Vascular endothelial growth factor receptor 2 (P35968 whole entry): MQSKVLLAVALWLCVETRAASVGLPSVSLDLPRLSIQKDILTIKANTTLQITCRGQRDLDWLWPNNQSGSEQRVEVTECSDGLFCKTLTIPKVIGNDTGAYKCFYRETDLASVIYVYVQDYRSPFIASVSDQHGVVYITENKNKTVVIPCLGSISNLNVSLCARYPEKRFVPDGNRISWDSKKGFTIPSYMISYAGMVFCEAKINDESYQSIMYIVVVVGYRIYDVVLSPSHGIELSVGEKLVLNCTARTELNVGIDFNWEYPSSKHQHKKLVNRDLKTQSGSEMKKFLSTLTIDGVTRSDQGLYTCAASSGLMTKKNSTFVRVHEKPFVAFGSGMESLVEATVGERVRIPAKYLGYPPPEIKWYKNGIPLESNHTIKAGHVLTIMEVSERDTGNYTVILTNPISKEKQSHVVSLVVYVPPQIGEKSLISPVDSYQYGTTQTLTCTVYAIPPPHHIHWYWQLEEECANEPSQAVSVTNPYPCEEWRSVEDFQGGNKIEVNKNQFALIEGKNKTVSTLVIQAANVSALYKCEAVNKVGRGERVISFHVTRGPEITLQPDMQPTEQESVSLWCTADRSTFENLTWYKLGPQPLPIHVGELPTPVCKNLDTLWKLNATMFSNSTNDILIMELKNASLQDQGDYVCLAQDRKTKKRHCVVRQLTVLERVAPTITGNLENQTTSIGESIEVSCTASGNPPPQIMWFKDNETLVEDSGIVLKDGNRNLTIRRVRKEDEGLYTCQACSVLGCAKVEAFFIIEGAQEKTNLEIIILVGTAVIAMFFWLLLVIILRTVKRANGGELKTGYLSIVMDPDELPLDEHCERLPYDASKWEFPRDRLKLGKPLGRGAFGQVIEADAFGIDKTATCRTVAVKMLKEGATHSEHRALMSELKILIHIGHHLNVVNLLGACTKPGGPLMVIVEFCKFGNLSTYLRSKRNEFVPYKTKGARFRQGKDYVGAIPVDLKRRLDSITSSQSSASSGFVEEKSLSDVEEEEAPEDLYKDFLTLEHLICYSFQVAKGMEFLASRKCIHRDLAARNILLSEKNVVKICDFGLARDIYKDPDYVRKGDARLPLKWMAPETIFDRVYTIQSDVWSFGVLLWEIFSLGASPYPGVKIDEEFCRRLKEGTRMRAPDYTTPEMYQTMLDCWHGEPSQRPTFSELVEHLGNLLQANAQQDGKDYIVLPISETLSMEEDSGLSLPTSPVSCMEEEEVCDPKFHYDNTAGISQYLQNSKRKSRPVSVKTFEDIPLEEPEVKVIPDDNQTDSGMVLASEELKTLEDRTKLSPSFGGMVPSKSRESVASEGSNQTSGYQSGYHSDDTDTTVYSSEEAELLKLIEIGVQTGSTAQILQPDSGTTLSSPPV
Sequence of Proto-oncogene tyrosine-protein kinase Src (P12931 2-536 limits assumed): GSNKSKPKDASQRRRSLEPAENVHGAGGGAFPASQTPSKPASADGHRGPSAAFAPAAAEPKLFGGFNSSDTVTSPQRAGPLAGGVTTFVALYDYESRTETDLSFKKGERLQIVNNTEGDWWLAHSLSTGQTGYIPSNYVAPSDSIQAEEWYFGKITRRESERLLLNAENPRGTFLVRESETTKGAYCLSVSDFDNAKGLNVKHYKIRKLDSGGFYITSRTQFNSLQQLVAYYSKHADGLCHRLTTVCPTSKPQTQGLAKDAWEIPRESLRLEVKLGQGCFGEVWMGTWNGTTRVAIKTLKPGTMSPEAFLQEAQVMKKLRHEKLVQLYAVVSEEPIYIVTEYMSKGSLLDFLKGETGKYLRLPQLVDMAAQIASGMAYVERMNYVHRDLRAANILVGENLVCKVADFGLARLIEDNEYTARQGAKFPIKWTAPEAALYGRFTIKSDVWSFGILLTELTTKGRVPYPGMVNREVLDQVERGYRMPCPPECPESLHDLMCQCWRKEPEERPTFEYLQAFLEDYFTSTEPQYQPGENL

For `Cc1cc(-c2cc(OP(=O)(O)O)ccc2Cl)cc2nnc(Nc3ccc(OCCN4CCCC4)cc3)nc12`, the remaining at 1 h in series [1] is under 20%. The term IC50 denotes the concentration that gives 50% inhibition. Lower therefore signals higher potency. As to `Cc1cc(-c2ccccc2)cc2nnc(Nc3ccc(OCCN4CCCC4)cc3)nc12`, the concentration for half-maximal inhibition (IC50) in series [2] worked out at 530 nM. In other words, the sub-micromolar range. On the same count and under the same terms, to `Cc1cc(-c2cc(O)ccc2Cl)cc2nnc(Nc3ccc(S(=O)(=O)NCCN4CCCC4)cc3)nc12` belongs 4.7 nM. For `Cc1cc(-c2cc(O)ccc2Cl)cc2nnc(Nc3ccc(CCCN4CCCC4)cc3)nc12`, the half-inhibitory concentration (IC50) in series [3] was 1.5 nM; in series [2] it was 2.7 nM. In series [2], `Cc1cc(-c2cc(O)ccc2Cl)cc2nnc(Nc3ccc(C(=O)N4CCNCC4)cc3)nc12` returned an IC50 of 1.8 nM.

With `Cc1cc(-c2cc(O)ccc2Cl)cc2nnc(Nc3ccc(S(=O)(=O)C4CCNCC4)cc3)nc12`, in series [2], the concentration for half-maximal inhibition (IC50) is 1.7 nM. Take `Cc1cccc(C)c1C(=O)Oc1ccc(Cl)c(-c2cc(C)c3nc(Nc4ccc(OCCN5CCCC5)cc4)nnc3c2)c1`: the remaining at 1 h in series [1] was over 90%. In series [4], the Stability was 1.1 ng/mL/h.

`Cc1cc(-c2ccccc2Cl)cc2nnc(Nc3ccc(OCCN4CCCC4)cc3)nc12` gave an IC50 in series [2] of 1900 nM. This counts as single-digit micromolar.

In the case of `Cc1cc(-c2cc(OC(=O)C(C)(C)C)ccc2Cl)cc2nnc(Nc3ccc(OCCN4CCCC4)cc3)nc12`, the remaining at 1 h in series [1] is over 90%. The Stability in series [4] is 172 ng/mL/h.
